Data as given in paper PMC3838204 (Journal of the American Chemical Society, 2013).

Assay: Hydrolysis of peptide-thioester
Format: physicochemical
Method in brief: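 The Asp peptide-thioester (~2 mM) was incubated with Cys-peptide (~2.4 mM) in helium-purged buffer: 6 M Gu·HCl, 200 mM Na2HPO4, 10 mM TCEP·HCl, 20 mM MPAA, pH 7.0, RT, 18–24 h. Monitoring was by LC-MS and RP-HPLC (210 nm). Control omitted Cys-peptide and MPAA, at pH 6.8 for 19 h. The thioester was also examined after HF deprotection/cleavage.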

LYRAX-^αCOSR` [−Glu-α-thioester]
hydrolysis of the thioester, control (control in absence of the Cys-peptide and without added MPAA): no significant hydrolysis

LYRAD-^αCOSR`
hydrolysis of the peptide-thioester after HF deprotection and cleavage (after HF deprotection and cleavage): no hydrolysis | hydrolyzed product formed from the peptide-thioester (control in absence of the Cys-peptide and without added MPAA, 19 h, pH 6.8): about 30% | hydrolysis of the peptide-thioester during the ligation reaction (ligation conditions: 6 M guanidine hydrochloride, 200 mM Na2HPO4, 10 mM TCEP, 20 mM MPAA, pH 7.0, RT, 18–24 hours, LC-MS): nor was significant hydrolysis
